In ChEMBL document CHEMBL5385869, “Novel 4-aminoquinolines: Synthesis, inhibition of the Mycobacterium tuberculosis enoyl-acyl carrier protein reductase, antitubercular activity, SAR, and preclinical evaluation” (Eur J Med Chem, 2023):
Converted amounts (≈) assume the structure as drawn. The source made the active and inactive calls. The calls are words filed in the database; no cut-off is given here.

What was measured:
[1] = tested on: Mycobacterium tuberculosis; assay: Antibacterial activity against Mycobacterium tuberculosis H37Rv ATCC 27294 infected in CF-1 mouse assessed as reversal of bacterial growth in spleen at 150 uM/kg, po administered daily for 14 days starting from 7 days post infection; type: functional, organism-based; conditions: time 14.0 day
How it was run: (§1)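 Lung and spleen homogenates plated for CFU counts and compared with vehicle and early-control groups.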

[2] = target: T1, Enoyl-[acyl-carrier-protein] reductase [NADH] (Mycobacterium tuberculosis, UniProt P9WGR1); assay: Binding affinity to Mycobacterium tuberculosis H37Rv InhA assessed as dissociation constant in presence of NADH, octenoyl-CoA and KatG
T1 sequence (P9WGR1 whole entry): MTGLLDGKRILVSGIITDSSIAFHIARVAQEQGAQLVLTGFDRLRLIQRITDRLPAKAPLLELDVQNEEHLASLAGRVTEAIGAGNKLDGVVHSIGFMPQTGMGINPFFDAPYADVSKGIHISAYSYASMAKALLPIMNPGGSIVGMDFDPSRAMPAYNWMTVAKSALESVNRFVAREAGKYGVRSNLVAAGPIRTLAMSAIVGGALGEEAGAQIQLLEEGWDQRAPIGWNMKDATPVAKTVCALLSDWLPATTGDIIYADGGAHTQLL

[3] = tested on: Mycobacterium tuberculosis; assay: Antibacterial activity against pan-sensitive Mycobacterium tuberculosis H37Rv ATCC 27294 measured after 7 days by resazurin dye based assay; type: functional; conditions: H37Rv ATCC 27294, 168 h, time 7 day
How it was run: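 Resazurin reduction microplate assay (REMA) in Middlebrook 7H9 broth with 10% ADC and 5% DMSO. Compounds come from 2 mg/mL DMSO stocks and are 2-fold serially diluted, top concentration 0.08–40 μg/mL depending on solubility. MIC is the lowest concentration preventing the blue-to-pink colour change. Three independent experiments; the reported value is the modal or the highest value.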

[4] = target: T1, Enoyl-[acyl-carrier-protein] reductase [NADH]; assay: Binding affinity to wild type Mycobacterium tuberculosis InhA assessed as inhibition constant for formation of enzyme-inhibitor complex in presence of NADH and DD-CoA by spectrophotometry based analysis
[5] = tested on: Mycobacterium tuberculosis; assay: Bactericidal activity in Mycobacterium tuberculosis H37Rv ATCC 27294 infected in CF-1 mouse assessed as reduction in bacterial growth in lungs at 150 uM/kg, po administered daily for 14 days starting from 7 days post infection; type: functional, organism-based; conditions: time 14.0 day; how it was run: as §1
[6] = target: T1, Enoyl-[acyl-carrier-protein] reductase [NADH]; assay: Binding affinity to wild type Mycobacterium tuberculosis InhA assessed as inhibition constant in presence of NADH, DD-CoA by spectrophotometry based analysis

NNC(=O)c1ccncc1 [ISONIAZID]
Activity [1]: Active | Kd [2]: < 0.4 nM | MIC [3]: 2.3 µM (≈ 0.315 µg/mL) | Ki [4]: 16 nM | Activity [5]: Active | Ki [6]: 0.75 nM
